Data: ChEMBL document CHEMBL2046277, “Design, synthesis and biological evaluation of β-carboline derivatives as novel inhibitors targeting B-Raf kinase” (Bioorg Med Chem Lett, 2012)

Molecular target: Serine/threonine-protein kinase B-raf (Homo sapiens, UniProt P15056)
Assay: Inhibition of human wild type B-Raf kinase assessed as change in ATP consumption by luciferase-luiferin-coupled chemiluminescent assay
Outline: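 Wild-type B-Raf enzyme pre-incubated with compound 30 min at 30 °C, then ATP plus unactivated MEK1 substrate added and reacted 1 h at 30 °C. ADP-Glo reagent 40 min at 27 °C, then kinase detection reagent 30 min at 27 °C, luminescence read. IC50 fitted from inhibition rates; mean of two experiments.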

Sequence of Serine/threonine-protein kinase B-raf (P15056 whole entry): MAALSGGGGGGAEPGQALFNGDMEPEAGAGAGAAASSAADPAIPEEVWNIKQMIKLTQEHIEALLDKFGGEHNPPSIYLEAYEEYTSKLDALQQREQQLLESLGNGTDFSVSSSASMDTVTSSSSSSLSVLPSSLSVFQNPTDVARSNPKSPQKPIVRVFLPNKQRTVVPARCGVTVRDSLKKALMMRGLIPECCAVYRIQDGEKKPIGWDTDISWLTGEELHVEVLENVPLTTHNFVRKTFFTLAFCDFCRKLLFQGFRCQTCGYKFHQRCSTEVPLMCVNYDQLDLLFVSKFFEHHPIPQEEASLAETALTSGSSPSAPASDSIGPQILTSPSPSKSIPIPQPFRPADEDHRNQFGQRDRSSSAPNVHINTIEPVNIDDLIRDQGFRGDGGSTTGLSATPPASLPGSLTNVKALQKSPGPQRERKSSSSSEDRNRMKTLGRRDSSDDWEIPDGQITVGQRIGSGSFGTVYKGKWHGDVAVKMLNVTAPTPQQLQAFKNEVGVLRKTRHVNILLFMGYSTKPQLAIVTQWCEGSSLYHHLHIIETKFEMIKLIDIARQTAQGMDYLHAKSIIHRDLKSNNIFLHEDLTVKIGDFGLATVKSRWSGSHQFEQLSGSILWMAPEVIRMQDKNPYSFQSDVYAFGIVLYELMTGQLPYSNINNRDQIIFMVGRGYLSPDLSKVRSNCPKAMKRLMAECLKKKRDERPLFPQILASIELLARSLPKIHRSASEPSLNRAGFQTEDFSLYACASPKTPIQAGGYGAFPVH

Row | Structure (SMILES) | IC50
1 | NC(=O)c1nccc2c1[nH]c1ccc(S(=O)(=O)NCCO)cc12 | 23.7 µM
2 | NC(=O)c1nccc2c1[nH]c1ccc(S(=O)(=O)NCCCO)cc12 | 20.5 µM
3 | COCCCNS(=O)(=O)c1ccc2[nH]c3c(C(N)=O)nccc3c2c1 | 22.7 µM
4 | CC(O)CNS(=O)(=O)c1ccc2[nH]c3c(C(N)=O)nccc3c2c1 (stereo not drawn) | 22 µM
5 | CC(=O)NS(=O)(=O)c1ccc2[nH]c3cnccc3c2c1 | 59.1 µM
6 | NC(=O)c1nccc2c1[nH]c1ccc(S(=O)(=O)NCC(O)CO)cc12 (stereo not drawn) | 45.1 µM
7 | CCCNS(=O)(=O)c1ccc2[nH]c3c(C(N)=O)nccc3c2c1 | 28.5 µM
8 | NC(=O)c1nccc2c1[nH]c1ccc(S(=O)(=O)Nc3ccc(F)cc3)cc12 | 8.89 µM
9 | COC(CNS(=O)(=O)c1ccc2[nH]c3c(C(N)=O)nccc3c2c1)OC | 91.5 µM
10 | NC(=O)c1nccc2c1[nH]c1ccc(S(=O)(=O)NC3CC3)cc12 | 9.07 µM
11 | Cc1ccc(NS(=O)(=O)c2ccc3[nH]c4c(C(N)=O)nccc4c3c2)cc1 | 20.5 µM

Molecules with a lower IC50, results first:

Row | IC50 | Structure (SMILES)
12 | 2.12 µM | NC(=O)c1nccc2c1[nH]c1ccc(S(N)(=O)=O)cc12
13 | 1.62 µM | CN(C)CCCNS(=O)(=O)c1ccc2[nH]c3c(C(N)=O)nccc3c2c1
14 | 3.76 µM | NC(=O)c1nccc2c1[nH]c1ccc(S(=O)(=O)Nc3ccccn3)cc12
15 | 2.74 µM | NC(=O)c1nccc2c1[nH]c1ccc(S(=O)(=O)Nc3ccccc3)cc12
16 | 2.81 µM | CCN(CC)CCCNS(=O)(=O)c1ccc2[nH]c3c(C(N)=O)nccc3c2c1
17 | 7.48 µM | NC(=O)c1nccc2c1[nH]c1ccc(S(=O)(=O)Nc3nccs3)cc12
18 | 2.49 µM | NS(=O)(=O)c1ccc2[nH]c3cnccc3c2c1
